Myeloid diff 2: compounds promoting myeloid differentiation. actives 1% (n = 360,000). calls only at 10 µM. ER-HoxA9 myeloid progenitors, lysozyme-GFP differentiation, flow cytometry. AID 624256;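 active means normalized GFP-positive differentiation at or above the plate's own cutoff, the solvent-only control mean plus 3 SD; inconclusive means no clear call, values can overlap the other calls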;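 further: cells exposed to compound for four days before flow analysis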
Rpn11 inh: Rpn11 (human) deubiquitinase inhibition. AID 588493. inhibition, % at 20 µM. O00487. actives 0.59% (n = 360,000). human 26S proteasome, Ub4-pepOG fluorescence polarization; 20S core pre-blocked with epoxomicin;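 active means inhibition at 20 µM, scaled to each plate's controls, above about 33%, limit read from the data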
HNF4A DNA FP: change in binding of human HNF4 alpha to DNA; HNF4a-FITC DNA binding, fluorescence polarization, 1 h; P41235; activity change, % at 10 µM; actives 0.3% (n = 360,000); in the data active means activity change above about 30%, passing the limit was not always enough
TPT1 inh: blocks Candida albicans tRNA 2'-phosphotransferase; recombinant caTPT1, FP RNA substrate dephosphorylation; inhibition, % at 5 µM; actives 0.81% (n = 300,000); AID 1962;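 active means inhibition above the mean of all tested compounds plus 3 SD, set per screening campaign, cut at about 24% in these data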
CSN inh: inhibitors of human CSN-mediated cullin deneddylation | Q92905 | Purified CSN, SCF-Nedd8-OG deneddylation, fluorescence polarization | inhibition, % at 12.5 µM | actives 0.38% (n = 360,000);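 active means pattern-corrected inhibition above about 35%, with an unprinted fluorescence ratio check between 0.5 and 1.5, limit read from the data, passing the limit was not always enough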
Target sequence (Q92905 whole entry, looked up, one chain of several): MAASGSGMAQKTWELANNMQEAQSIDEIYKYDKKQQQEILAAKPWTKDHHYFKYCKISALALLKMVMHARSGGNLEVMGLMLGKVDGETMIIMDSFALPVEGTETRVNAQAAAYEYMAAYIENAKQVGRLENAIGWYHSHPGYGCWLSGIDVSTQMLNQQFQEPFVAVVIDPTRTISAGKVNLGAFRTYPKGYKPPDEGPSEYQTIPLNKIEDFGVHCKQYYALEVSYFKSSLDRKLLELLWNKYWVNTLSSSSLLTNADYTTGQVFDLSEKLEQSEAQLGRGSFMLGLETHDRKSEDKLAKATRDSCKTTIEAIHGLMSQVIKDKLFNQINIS
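Material: human Csn5 produced in HEK293T cells; Input: enzyme 0.24 nM; Reagent: SCFSkp2-Nedd8OG substrate at 10 nM final; Dosing: 12.5 µM compound; Incubation: 90 min reaction at room temperature; Detection: fluorescence polarization of the substrate; Evaluation: % inhibition of substrate cleavage by Csn5; Control set: substrate-only high control, full reaction low control.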
Each line names hits and unclear results; the compound was inactive in the other large screens. In the library only some 2.3% were active in any assay of this set; here they are far more common.

CCOC(=O)c1c(NC(=O)COc2cccc3c2CCN(C)C3=O)sc2c1CCC2	Myeloid diff 2 active
OC(CN1CCCCC1)Cn1c2ccccc2c2ccccc21 (stereo unspecified)	none
CCCCn1nnnc1C(c1ccccc1OC(F)(F)F)N1CCN(C/C=C/c2ccccc2)CC1 (stereo unspecified)	none (no result: TPT1 inh)
COc1ccc(OC)c(CN2C(=O)CN(S(C)(=O)=O)CC2(C)C(=O)Nc2c(C)cccc2C)c1 (stereo unspecified)	none (no result: Rpn11 inh, TPT1 inh)
C#CCOCCOCCOCCNc1nc(N2CCN(C(=O)CCCCCCCCCCNC(=O)Cn3cc(C[C@@H](C)O)nn3)CC2)nc(N2CCN(C(=O)CCCCCCCCCCNC(=O)[C@H](CCCCN)n3cc(C[C@@H](C)CC)nn3)CC2)n1	CSN inh 86.8
C[C@H]1CN([C@@H](C)CO)C(=O)CCCn2cc(nn2)CO[C@@H]1CN(C)C(=O)Oc1ccccc1	CSN inh 100 (no result: TPT1 inh)
CC(=O)O[C@]1(C(C)=O)CC[C@H]2[C@@H]3C=CC4=CC(=O)C=C[C@]4(C)[C@H]3CC[C@@]21C	none
COc1cccc2sc(=NC(=O)CS(=O)(=O)c3ccccc3)n(C)c12	none (no result: TPT1 inh)
COC(=O)c1c(N)n(-c2ccc(NC(C)=O)cc2)c2nc3ccccc3nc12	Myeloid diff 2 active
OCc1ccccc1-c1cnc2cccnn12	none (no result: TPT1 inh)
COc1cccc(C2C(C(=O)c3ccc(C)o3)=C(O)C(=O)N2c2cc(C)on2)c1 (stereo unspecified)	none
CCCCOCCCNC(=O)C[C@@H]1C[C@@]2(C(=O)OC)CCCCC=C2N(Cc2cccc3ccccc23)C1=O	none (no result: Rpn11 inh, TPT1 inh)
C=CCNc1nc(NCc2ccc(N(C)C)cc2)c2sc(-c3ccccc3)cc2n1	Myeloid diff 2 active, CSN inh 48.8 (no result: TPT1 inh)
O=[N+]([O-])c1ccc(N/N=C/c2cccs2)nc1	none
NC(Cc1ccc(F)cc1)c1csc(Nc2ccc(C(=O)c3ccccc3)cc2)n1 (stereo unspecified)	none (no result: TPT1 inh)
CCc1ccccc1NC(=O)C1CCN(S(C)(=O)=O)CC1	Myeloid diff 2 active
CS(=O)(=O)N1CCC(C(=O)Nc2ccccc2Cl)CC1	none (no result: TPT1 inh)
O=C(c1ccc(F)cc1)N1CCC(C(=O)N2CCN(S(=O)(=O)c3cccc(Cl)c3)CC2)CC1	none
O=C(/C=C\N1CCOCC1)c1ccc(Br)cc1	none
Cc1[nH]c(=O)[nH]c(=O)c1CSCC(=O)OCC(=O)Nc1ccccn1	CSN inh 93.5
CC[C@H](C)[C@@H](CNC)NC[C@@H](Cc1ccc(O)cc1)NCC(C)(C)C	none
COc1cc2c(cc1OC)CN(CC(=O)Nc1ccc(S(=O)(=O)N3CCCC3)cc1)CC2	none
CCC(c1nnnn1-c1ccc2c(c1)OCCO2)N1CCN(c2ccc(C(F)(F)F)cc2[N+](=O)[O-])CC1 (stereo unspecified)	none (no result: Rpn11 inh, TPT1 inh)
O=C(NC1CCCC1)c1nc(-c2ccco2)oc1-c1ccccc1	none (no result: Rpn11 inh, TPT1 inh)
Cc1cc(C)cc(NC(=O)CCC(=O)Nc2nnc(C(C)C)s2)c1	Myeloid diff 2 active
CNC(=O)CN(C1CCCCC1)S(=O)(=O)c1ccc(F)cc1	none
Cc1cc(C(F)(F)F)c(C#N)c(SCC(=O)Nc2nc3ccccc3s2)n1	Myeloid diff 2 active (not shown: Rpn11 inh)
Nc1ccc(Oc2c(Cl)cccc2Cl)nc1	CSN inh 36.5
NC1=NC[C@H](Cc2ccccc2)N1CCc1cccc(F)c1	CSN inh 63
CC(C)=CC(=O)Nc1nc2ccc([N+](=O)[O-])cc2s1	Myeloid diff 2 active (no result: TPT1 inh)
CCOc1ccccc1OCCCCCc1c(C)n[nH]c1C	Myeloid diff 2 active
Cc1ccc(CN2CC(N3CCN(C)CC3)CS2(=O)=O)cc1 (stereo unspecified)	none (no result: TPT1 inh)
O=C(Nc1ccc(O)c(-c2nc3ccccc3s2)c1)C1=COCCO1	none
CC(=O)c1c(C)n([O-])c2cc(F)c(F)cc2[n+]1=O	Myeloid diff 2 active
COc1ccc(C(=O)/C=C2\Sc3ccccc3N2C)cc1	none
